Active and inactive are the calls of the source. Unless noted, the calls are words filed in the database; no cut-off is given here.
Tests used:
U-937 [1] = assay: Induction of granulocytic differentiation in human U937 cells assessed as CD11c expression at 5 uM after 30 hrs; format: functional
Outline: (§1)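 U937 cells treated for 30 h, then stained with PE-conjugated CD11c (PE mouse IgG1 as control) for 30 min at 4 °C in the dark and resuspended in PBS with PI (0.25 µg/mL). Read-out is percent CD11c-positive/PI-negative cells, with dead PI-positive cells excluded. Coloured compounds limited the top dose to 5 µM or lower.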

U-937 [2] = assay: Induction of cell cycle arrest in human U937 cells at 25 uM after 30 hrs; format: functional, cell-based
Outline: (§2)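 U937 cells in RPMI with 10% fetal calf serum, HEPES and glutamine, kept at 200000 cells/mL; treated at 25 µM for 30 h, then the distribution across cell cycle phases was analysed.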

U-937 [3] = assay: Induction of apoptosis in human U937 cells at 25 uM after 30 hrs; format: functional
Outline: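 Apoptosis read as caspase 3 activation by FACS, in U937 cells (RPMI, 10% fetal calf serum, 200000 cells/mL) exposed to 25 µM for 30 h.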

U-937 [4] = assay: Induction of granulocytic differentiation in human U937 cells assessed as CD11c expression at 25 uM after 30 hrs; format: functional; outline: as §1
[5] = biological target: T1, Histone-arginine methyltransferase CARM1 (Homo sapiens) (UniProt Q86X55); assay: Inhibition of human recombinant CARM1 assessed as poly(A) binding protein 1 methylation at 100 uM
T1 sequence (whole entry): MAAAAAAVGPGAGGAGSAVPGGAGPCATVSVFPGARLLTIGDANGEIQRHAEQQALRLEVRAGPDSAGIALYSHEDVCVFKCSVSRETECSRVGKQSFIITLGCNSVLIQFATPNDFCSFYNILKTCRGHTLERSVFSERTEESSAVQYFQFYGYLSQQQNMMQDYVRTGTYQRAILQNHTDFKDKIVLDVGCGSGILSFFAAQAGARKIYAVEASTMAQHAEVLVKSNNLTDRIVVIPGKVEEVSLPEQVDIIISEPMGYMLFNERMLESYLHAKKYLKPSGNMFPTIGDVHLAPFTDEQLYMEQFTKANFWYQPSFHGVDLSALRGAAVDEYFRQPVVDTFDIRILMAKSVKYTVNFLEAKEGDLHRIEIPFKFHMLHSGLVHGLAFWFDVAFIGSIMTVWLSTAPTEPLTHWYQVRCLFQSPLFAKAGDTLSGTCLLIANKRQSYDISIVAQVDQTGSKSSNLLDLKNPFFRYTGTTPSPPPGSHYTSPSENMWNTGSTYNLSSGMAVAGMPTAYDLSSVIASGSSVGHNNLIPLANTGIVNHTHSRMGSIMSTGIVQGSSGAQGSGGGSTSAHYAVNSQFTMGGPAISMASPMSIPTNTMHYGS
Outline: (§3)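 Recombinant enzymes (0.2 µg) with substrate (0.5 µg: Npl3p for PRMT1, PABP1 for CARM1, histone H3 for SET7), 0.5 µM [3H]AdoMet and 100 µM compound in PBS pH 7.4 with 3.3% v/v DMSO, 90 min at 30 °C. Products separated by 10% SDS-PAGE, transferred to PVDF, detected by fluorography on film overnight.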

RmtA = RmtA (Emericella nidulans, UniProt Q5VLE3); assay: Inhibition of Aspergillus nidulans RmtA
Outline: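 Enzyme was GST-RmtA fusion expressed in E. coli BL21 and glutathione-affinity purified (500 ng), preincubated with compound for 15 min at room temperature. Then 20 µg chicken erythrocyte core histones and 0.55 µCi [3H]AdoMet were added, 30 min at 30 °C. Stopped with 25% TCA, filtered, counted by liquid scintillation.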

U-937 [6] = assay: Inhibition of histone H3K4 methylation in human U937 cells at 50 uM after 24 hrs; format: functional, cell-based
Outline: (§4)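 U937 cells treated at 50 µM for 24 h. Histones extracted with Triton buffer, then 0.2 M HCl overnight at 4 °C. 3–10 µg run on 15% SDS-PAGE and immunoblotted with anti-monomethyl-H3K4, monomethyl-H4R3 or dimethyl-H3R17 (1:500, overnight 4 °C), ECL detection. Loading controls: total H4 (H3K4), Ponceau Red (Arg marks).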

U-937 [7] = assay: Cell cycle arrest in human U937 cells assessed as accumulation at G1/G2 phase at 25 uM after 30 hrs; format: functional, cell-based; outline: as §2
U-937 [8] = assay: Inhibition of histone H3R17 methylation in human U937 cells at 50 uM after 24 hrs; format: functional, cell-based; outline: as §4
[9] = biological target: Protein arginine N-methyltransferase 1 (Homo sapiens) (UniProt Q99873); assay: Inhibition of human recombinant PRMT1 assessed as histone H4 methylation at 50 uM
[10] = biological target: T2, Histone-lysine N-methyltransferase SETD7 (Homo sapiens) (UniProt Q8WTS6); assay: Inhibition of human recombinant SET7 assessed as histone H3 protein methylation at 100 uM; outline: as §3
T2 sequence (whole entry): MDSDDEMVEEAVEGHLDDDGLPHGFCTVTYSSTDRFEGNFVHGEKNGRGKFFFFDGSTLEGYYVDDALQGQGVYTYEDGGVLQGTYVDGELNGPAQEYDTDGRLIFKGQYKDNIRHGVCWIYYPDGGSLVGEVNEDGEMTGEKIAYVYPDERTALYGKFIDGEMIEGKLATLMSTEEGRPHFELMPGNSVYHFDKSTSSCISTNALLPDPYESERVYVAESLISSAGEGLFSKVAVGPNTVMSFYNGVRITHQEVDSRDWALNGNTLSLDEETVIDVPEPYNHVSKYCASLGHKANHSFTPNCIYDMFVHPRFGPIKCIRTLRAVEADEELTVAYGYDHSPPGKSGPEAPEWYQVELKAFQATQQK

U-937 [11] = assay: Inhibition of human p300/CBP in U937 cells at 50 uM assessed as histone H3 acetylation; format: cell-based
Outline: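 Source was U937 nuclear extract (10 µg per assay) as p300/CBP HAT, with histone H3 substrate and compound at 50 µM or DMSO control for 90 min. Acetyl-H3 detected by indirect ELISA, quantified against acetylated H3 peptide standard curves, […].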

[12] = biological target: Protein arginine N-methyltransferase 1 (Homo sapiens) (UniProt Q99873); assay: Inhibition of human recombinant PRMT1 assessed as nuclear ribonucleoprotein Npl3p methylation at 100 uM; outline: as §3
[13] = biological target: T3, NAD-dependent protein deacetylase sirtuin-1 (Homo sapiens) (UniProt Q96EB6); assay: Inhibition of human SIRT1 at 25 uM
T3 sequence (whole entry): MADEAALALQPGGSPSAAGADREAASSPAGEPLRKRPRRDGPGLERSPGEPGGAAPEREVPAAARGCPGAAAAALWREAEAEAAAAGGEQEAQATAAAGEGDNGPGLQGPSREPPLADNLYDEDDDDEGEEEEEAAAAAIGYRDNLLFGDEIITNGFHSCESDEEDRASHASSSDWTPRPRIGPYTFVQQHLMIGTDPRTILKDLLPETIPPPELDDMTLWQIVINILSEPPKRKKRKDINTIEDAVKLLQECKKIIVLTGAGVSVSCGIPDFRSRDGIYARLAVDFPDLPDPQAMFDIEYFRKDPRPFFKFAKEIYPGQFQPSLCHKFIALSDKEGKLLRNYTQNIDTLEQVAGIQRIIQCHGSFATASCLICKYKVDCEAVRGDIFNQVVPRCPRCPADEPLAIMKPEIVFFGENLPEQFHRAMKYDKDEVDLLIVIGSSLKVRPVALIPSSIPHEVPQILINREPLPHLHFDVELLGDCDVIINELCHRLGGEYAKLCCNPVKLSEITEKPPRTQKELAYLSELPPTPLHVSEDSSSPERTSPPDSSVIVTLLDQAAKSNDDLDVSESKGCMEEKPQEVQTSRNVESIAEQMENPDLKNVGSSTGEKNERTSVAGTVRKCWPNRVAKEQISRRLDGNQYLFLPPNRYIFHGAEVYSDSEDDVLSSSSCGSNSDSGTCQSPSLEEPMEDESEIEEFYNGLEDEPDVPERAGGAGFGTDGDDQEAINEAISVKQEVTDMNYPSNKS
Outline: (§5)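 Fluorescent two-stage assay. SIRT1 (1 U/well) or SIRT2 (5 U/well) with Fluor de Lys-SIRT1/2 substrate, NAD+ and compound at 25 µM, 37 °C for 2 h. Developer II containing nicotinamide then stopped the reaction and generated signal, read at ex 360/em 460 nm.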

U-937 [14] = assay: Inhibition of histone H4R3 methylation in human U937 cells at 50 uM after 24 hrs; format: functional, cell-based; outline: as §4
U-937 [15] = assay: Induction of granulocytic differentiation in human U937 cells assessed as CD11c expression at 1 uM after 30 hrs; format: functional; outline: as §1
[16] = biological target: T4, NAD-dependent protein deacetylase sirtuin-2 (Homo sapiens) (UniProt Q8IXJ6); assay: Inhibition of human SIRT2 at 25 uM; outline: as §5
T4 sequence (whole entry): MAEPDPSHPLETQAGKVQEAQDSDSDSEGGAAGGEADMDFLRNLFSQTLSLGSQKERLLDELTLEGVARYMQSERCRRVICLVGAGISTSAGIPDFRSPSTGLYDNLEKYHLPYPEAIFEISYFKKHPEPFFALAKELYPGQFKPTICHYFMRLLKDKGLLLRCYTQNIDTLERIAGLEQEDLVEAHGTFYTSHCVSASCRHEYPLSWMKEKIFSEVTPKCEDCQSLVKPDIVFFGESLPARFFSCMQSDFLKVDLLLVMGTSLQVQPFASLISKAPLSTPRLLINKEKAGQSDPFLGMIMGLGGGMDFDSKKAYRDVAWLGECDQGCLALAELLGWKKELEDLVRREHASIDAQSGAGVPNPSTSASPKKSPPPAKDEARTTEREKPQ

Chain of Protein arginine N-methyltransferase 1 (Homo sapiens) (Q99873 whole entry, looked up): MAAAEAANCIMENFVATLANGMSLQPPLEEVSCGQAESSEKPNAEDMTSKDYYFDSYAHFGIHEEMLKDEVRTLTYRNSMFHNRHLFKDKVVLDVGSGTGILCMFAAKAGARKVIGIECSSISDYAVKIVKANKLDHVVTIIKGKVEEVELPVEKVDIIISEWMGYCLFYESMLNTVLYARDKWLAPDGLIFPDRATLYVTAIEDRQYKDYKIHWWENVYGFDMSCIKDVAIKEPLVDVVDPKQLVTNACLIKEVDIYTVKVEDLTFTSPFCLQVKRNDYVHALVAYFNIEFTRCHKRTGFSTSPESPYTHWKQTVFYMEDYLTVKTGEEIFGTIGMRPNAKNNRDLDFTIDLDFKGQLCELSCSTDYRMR
Chain of RmtA (Q5VLE3 whole entry, the tested form may be a part): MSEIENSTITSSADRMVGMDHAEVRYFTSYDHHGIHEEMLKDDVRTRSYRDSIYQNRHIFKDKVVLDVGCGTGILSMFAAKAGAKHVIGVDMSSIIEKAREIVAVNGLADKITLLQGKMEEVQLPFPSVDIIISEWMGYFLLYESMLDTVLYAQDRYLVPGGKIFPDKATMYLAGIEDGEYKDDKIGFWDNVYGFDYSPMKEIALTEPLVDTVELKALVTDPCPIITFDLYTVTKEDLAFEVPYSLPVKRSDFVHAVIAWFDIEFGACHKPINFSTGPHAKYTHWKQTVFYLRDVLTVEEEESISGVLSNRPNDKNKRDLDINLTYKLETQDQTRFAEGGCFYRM

Row | SMILES | Activity (U-937 [1]) [%] | Activity (U-937 [2]) | Activity (U-937 [3]) [%] | Activity (U-937 [4]) [%] | Activity [5] | IC50 (RmtA) [µM] | Activity (U-937 [6]) | Activity (U-937 [7]) | Activity (U-937 [8]) | inhibition [9] [%] | Activity [10] | inhibition (U-937 [11]) [%] | Activity [12] | inhibition [13] [%] | Activity (U-937 [14]) | Activity (U-937 [15]) [%] | inhibition [16] [%]
1 | COc1cc(/C=C/C(=O)CC(=O)/C=C/c2ccc(O)c(OC)c2)ccc1O [CURCUMIN] | 25.3 | inactive | 8.5 | 25 |  |  |  |  |  |  |  |  |  |  |  |  | 
2 | O=C(/C=C/c1cc(Br)c(O)c(Br)c1)c1cccc(C(=O)/C=C/c2cc(Br)c(O)c(Br)c2)c1 |  |  | 42.6 |  | Active | 10 | Active | Active | Active | 60 | Active | 83 | Active | 73 | Active | 38.8 | 48

Reference: ChEMBL document CHEMBL1144710, “epigenetic multiple ligands: mixed histone/protein methyltransferase, acetyltransferase, and class III deacetylase (sirtuin) inhibitors” (J Med Chem, 2008)
